How the values were obtained:
[1] = molecular target: T1, Progesterone receptor (Rattus norvegicus) (UniProt Q63449); assay: Relative binding affinity for progesterone receptor in a competitive radiometric binding assay relative to the affinity of R5020 as tracer
T1 sequence (whole entry): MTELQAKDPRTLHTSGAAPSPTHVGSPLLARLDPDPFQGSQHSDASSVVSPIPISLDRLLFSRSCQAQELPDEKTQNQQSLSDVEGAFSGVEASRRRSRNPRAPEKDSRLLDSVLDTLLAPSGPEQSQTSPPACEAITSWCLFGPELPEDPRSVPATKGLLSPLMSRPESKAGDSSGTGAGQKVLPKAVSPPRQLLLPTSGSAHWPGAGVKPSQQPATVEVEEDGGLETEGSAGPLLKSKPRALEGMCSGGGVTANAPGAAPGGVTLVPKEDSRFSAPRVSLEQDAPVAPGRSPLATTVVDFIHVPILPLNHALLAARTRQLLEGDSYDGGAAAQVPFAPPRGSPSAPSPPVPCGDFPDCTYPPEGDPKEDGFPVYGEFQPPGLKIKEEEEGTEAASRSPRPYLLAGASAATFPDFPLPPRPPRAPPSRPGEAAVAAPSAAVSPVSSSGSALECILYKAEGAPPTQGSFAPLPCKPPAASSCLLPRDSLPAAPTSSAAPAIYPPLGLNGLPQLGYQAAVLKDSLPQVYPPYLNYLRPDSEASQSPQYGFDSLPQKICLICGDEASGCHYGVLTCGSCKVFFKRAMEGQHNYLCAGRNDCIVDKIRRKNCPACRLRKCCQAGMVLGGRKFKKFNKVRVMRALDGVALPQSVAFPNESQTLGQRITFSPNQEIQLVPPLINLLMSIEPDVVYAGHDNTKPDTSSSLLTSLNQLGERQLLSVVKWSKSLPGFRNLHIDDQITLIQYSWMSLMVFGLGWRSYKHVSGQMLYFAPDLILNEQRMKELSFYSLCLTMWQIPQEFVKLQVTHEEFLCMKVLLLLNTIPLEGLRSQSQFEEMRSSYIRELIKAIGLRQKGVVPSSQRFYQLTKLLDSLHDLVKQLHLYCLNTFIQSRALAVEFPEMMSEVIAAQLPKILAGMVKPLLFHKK
Procedure, shortened: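 The R5020 standard is defined as 100%, and binding of other ligands is expressed as a percentage relative to it.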

[2] = molecular target: T2, Mineralocorticoid receptor (Rattus norvegicus) (UniProt P22199); assay: Relative binding affinity for the rat kidney mineralocorticoid receptor (MR) relative to the affinity of aldosterone as tracer
T2 sequence (whole entry): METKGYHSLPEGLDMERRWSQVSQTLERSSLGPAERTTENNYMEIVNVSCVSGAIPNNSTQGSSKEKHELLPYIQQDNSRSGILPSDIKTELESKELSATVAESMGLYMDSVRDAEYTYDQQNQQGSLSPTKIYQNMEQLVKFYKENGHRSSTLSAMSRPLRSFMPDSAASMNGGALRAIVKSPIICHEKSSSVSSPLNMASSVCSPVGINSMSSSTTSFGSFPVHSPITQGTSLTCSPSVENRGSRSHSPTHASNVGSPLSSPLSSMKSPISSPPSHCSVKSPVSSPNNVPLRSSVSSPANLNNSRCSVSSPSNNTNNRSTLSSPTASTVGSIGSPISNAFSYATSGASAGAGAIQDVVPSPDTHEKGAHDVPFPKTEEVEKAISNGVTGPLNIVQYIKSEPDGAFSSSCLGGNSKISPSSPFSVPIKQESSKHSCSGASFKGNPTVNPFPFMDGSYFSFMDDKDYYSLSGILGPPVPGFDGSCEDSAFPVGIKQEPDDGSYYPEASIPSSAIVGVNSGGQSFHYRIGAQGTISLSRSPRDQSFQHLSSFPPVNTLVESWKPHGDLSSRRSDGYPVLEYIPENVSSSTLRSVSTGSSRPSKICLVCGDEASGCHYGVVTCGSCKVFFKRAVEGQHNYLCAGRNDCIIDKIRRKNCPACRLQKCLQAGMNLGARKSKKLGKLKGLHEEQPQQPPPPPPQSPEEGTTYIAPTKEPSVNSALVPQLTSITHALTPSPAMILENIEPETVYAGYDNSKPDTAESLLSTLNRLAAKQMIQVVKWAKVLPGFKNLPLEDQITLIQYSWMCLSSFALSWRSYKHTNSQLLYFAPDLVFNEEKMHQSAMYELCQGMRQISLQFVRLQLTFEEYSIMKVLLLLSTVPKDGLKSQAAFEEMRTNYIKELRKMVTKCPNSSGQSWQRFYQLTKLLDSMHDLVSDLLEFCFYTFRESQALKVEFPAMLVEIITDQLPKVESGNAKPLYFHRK

Row | Compound | relative binding affinity (RBA) [1] | relative binding affinity (RBA) [2]
1 | CC(=O)[C@@]12OC(C)(c3ccc(N=[N+]=[N-])cc3)O[C@@H]1CC1C3CCC4=CC(=O)CC[C@]4(C)C3CC[C@@]12C (stereo in doubt; 6) | 15 | 0.13
2 | CC(=O)[C@@]12OC(C)(c3ccc(N)cc3)O[C@@H]1CC1C3CCC4=CC(=O)CC[C@]4(C)C3CC[C@@]12C (some centres undefined) | 0.01 | –
3 | CC(=O)[C@@]12OC(C)(c3ccc(N=[N+]=[N-])c(I)c3)O[C@@H]1CC1C3CCC4=CC(=O)CC[C@]4(C)C3CC[C@@]12C (some centres undefined) | 2.9 | –
4 | CC(=O)[C@@]12OC(C)(c3ccc(F)cc3)O[C@@H]1CC1C3CCC4=CC(=O)CC[C@]4(C)C3CC[C@@]12C (stereo in doubt; 10) | 53 | 6
5 | CC(=O)[C@@]12OC(C)(c3ccc(F)cc3)O[C@@H]1CC1C3CCC4=CC(=O)CC[C@]4(C)C3CC[C@@]12C (stereo in doubt; 11) | 0.56 | –
6 | CC(=O)[C@@]12OC(C)(c3ccccc3)O[C@@H]1C[C@H]1[C@@H]3CCC4=CC(=O)CC[C@]4(C)[C@H]3CC[C@@]12C (stereo in doubt; 16) | 16 | 1.6
7 | CC(=O)[C@@]12OC(C)(c3c(F)c(F)c(F)c(F)c3F)O[C@@H]1CC1C3CCC4=CC(=O)CC[C@]4(C)C3CC[C@@]12C (some centres undefined) | 20 | 0.65
8 | CC(=O)[C@@]12OC(C)(c3ccco3)OC1CC1C3CCC4=CC(=O)CC[C@]4(C)C3CC[C@@]12C (some centres undefined) | 5.5 | –
9 | CC(=O)[C@@]12OC(C)(c3c(F)c(F)c(N=[N+]=[N-])c(F)c3F)O[C@@H]1CC1C3CCC4=CC(=O)CC[C@]4(C)C3CC[C@@]12C (some centres undefined) | 14 | 0.95
10 | CC(=O)[C@@]12OC(C)(c3ccccc3)O[C@@H]1C[C@H]1[C@@H]3CCC4=CC(=O)CC[C@]4(C)[C@H]3CC[C@@]12C (stereo in doubt; 17) | 1.2 | –
11 | CC(=O)[C@@]12OC(C)(C)O[C@@H]1C[C@H]1[C@@H]3CCC4=CC(=O)CC[C@]4(C)[C@H]3CC[C@@]12C | 2 | –
12 | CC(=O)[C@@]12OC(C)(c3ccc(N=C=S)cc3)O[C@@H]1CC1C3CCC4=CC(=O)CC[C@]4(C)C3CC[C@@]12C (some centres undefined) | 1.3 | 0.09
13 | CC(=O)[C@@]12OC(C)(c3ccc(C(=O)c4ccccc4)cc3)O[C@@H]1CC1C3CCC4=CC(=O)CC[C@]4(C)C3CC[C@@]12C (some centres undefined) | 6.6 | < 0.003
14 | CC(=O)[C@@]12OC(C)(c3ccc(I)cc3)O[C@@H]1CC1C3CCC4=CC(=O)CC[C@]4(C)C3CC[C@@]12C (some centres undefined) | 25 | 0.13
15 | CC(=O)[C@@]12OC(C)(c3ccc(N=[N+]=[N-])cc3)O[C@@H]1CC1C3CCC4=CC(=O)CC[C@]4(C)C3CC[C@@]12C (stereo in doubt; 7) | 0.18 | –
16 | CC(=O)[C@H]1CC[C@H]2[C@@H]3CCC4=CC(=O)CC[C@]4(C)[C@H]3CC[C@]12C | 13 | –

From ChEMBL document CHEMBL1127017
